# ChEMBL document CHEMBL1156883, “Low molecular weight antagonists of the myelin-associated glycoprotein: synthesis, docking, and biological evaluation” (J Med Chem, 2010)
# pKd: −log10 of the molar value.
# Legend:
# [1] = biological target: T1, Myelin-associated glycoprotein (Mus musculus, UniProt P20917); test: Binding affinity to mouse MAGd1-3Fc expressed in CHO-Lec 3.2.8.1 cells by SPR analysis
# T1 sequence (P20917 whole entry): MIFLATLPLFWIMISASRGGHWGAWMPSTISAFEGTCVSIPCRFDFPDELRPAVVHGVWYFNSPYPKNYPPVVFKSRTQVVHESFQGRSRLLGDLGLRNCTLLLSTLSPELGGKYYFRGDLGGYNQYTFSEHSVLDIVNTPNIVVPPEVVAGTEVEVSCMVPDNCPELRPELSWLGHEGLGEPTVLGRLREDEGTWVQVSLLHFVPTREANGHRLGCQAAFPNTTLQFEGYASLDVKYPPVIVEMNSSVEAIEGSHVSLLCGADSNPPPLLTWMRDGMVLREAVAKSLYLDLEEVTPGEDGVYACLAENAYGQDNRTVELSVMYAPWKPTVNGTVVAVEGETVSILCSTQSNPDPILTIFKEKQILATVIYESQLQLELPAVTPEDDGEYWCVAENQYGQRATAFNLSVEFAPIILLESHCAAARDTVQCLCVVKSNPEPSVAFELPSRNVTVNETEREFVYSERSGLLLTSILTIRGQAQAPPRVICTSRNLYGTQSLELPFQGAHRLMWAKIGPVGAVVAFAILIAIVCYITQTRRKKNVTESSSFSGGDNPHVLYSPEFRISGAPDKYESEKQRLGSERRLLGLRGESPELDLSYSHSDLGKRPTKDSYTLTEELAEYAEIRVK
# Outline: (§1)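 Murine MAGd1-3-Fc (purified from CHO-Lec 3.2.8.1 supernatant) captured at 30-40 μg/mL to about 2000 RU on protein A, which was amine-coupled to a CM5 chip. Runs at 25 °C, 20 μL/min, with 1 min injection and 1 min dissociation. Ten-fold dilution series in duplicate, double blank referenced. Negative sensorgrams mirrored; equilibrium KD.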
# [2] = biological target: T2, Myelin-associated glycoprotein (Mus musculus) (UniProt P20917); test: Inhibition of mouse MAGd1-3Fc expressed in CHO-Lec 3.2.8.1 cells by hepten inhibition assay relative to sodium-(2R,4S,5R,6R)-5-acetamido-2-(benzyloxy)-6-((1S,2R)-3-(4-chlorobenzamido)-1,2-dihydroxypropyl)-4-hydroxytetrahydro-2H-pyran-2-carboxylate; format: cell-based
# T2 sequence (whole entry): T1 sequence (P20917 whole entry)
# Outline: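 Fetuin-coated microtiter plates. Murine MAGd1-3-Fc (from CHO-Lec 3.2.8.1, dialyzed into 10 mM phosphate pH 7.4) bound in the presence of 7-8 inhibitor concentrations, in triplicate. Bound protein detected with alkaline phosphatase-labeled anti-Fc, read as initial rate of fluorescein release from fluorescein diphosphate. IC50 from binding curves converted to rIC50. At least three independent titrations.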
# [3] = Octanol-water distribution coefficient, log D at pH 7.4 by shake-flask technique; format: physicochemical
# [4] = biological target: T2, Myelin-associated glycoprotein (Mus musculus); test: Relative binding affinity to mouse MAGd1-3Fc expressed in CHO-Lec 3.2.8.1 cells by NMR analysis relative to compound 4
# [5] = Stability in buffer solution at 37 degC after 19 hrs; format: physicochemical; settings: read-out: Stability
# [6] = Stability in artificial cerebrospinal fluid at 37 degC […]; format: physicochemical; settings: read-out: Stability
# [7] = biological target: T1, Myelin-associated glycoprotein; test: Binding affinity to mouse MAGd1-3Fc expressed in CHO-Lec 3.2.8.1 cells under NaCl condition by CM5 chip SPR analysis
# Outline: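 SPR on a CM5 chip with protein A-captured murine MAGd1-3-Fc. Salt was raised to 150-500 mM NaCl to exclude ionic repulsion. Runs at 25 °C, 20 μL/min, 1 min contact and 1 min dissociation, double blank referenced. Equilibrium KD from mirrored sensorgrams.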
# [8] = biological target: T1, Myelin-associated glycoprotein; test: Binding affinity to mouse MAGd1-3Fc expressed in CHO-Lec 3.2.8.1 cells under HBS-EP condition by CM4 chip SPR analysis
# Outline: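 Protein A was amine-coupled to a CM4 chip (lower carboxylate density) and murine MAGd1-3-Fc captured on it. Run in HBS-EP at 25 °C, 20 μL/min, with 1 min association and 1 min dissociation. Ten-fold dilution series in duplicate, double blank referenced. Negative sensorgrams mirrored to give equilibrium KD.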
# [9] = biological target: T1, Myelin-associated glycoprotein; test: Binding affinity to mouse MAGd1-3Fc expressed in CHO-Lec 3.2.8.1 cells under HEPES condition by CM5 chip SPR analysis
# Outline: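 Murine MAGd1-3-Fc captured on protein A on a CM5 chip. Running buffer carried 50 mM instead of 10 mM HEPES to raise buffer capacity. SPR at 25 °C, 20 μL/min, 1 min injection and 1 min dissociation, double blank referenced. KD taken at equilibrium from mirrored sensorgrams.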
# [10] = biological target: T1, Myelin-associated glycoprotein; test: Binding affinity to mouse MAGd1-3Fc expressed in CHO-Lec 3.2.8.1 cells under carboxymethyl-dextran sodium salt condition by CM5 chip SPR analysis
# Outline: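 Dextran (1 mg/mL) added to the running buffer to test nonspecific binding to the matrix. Murine MAGd1-3-Fc captured via protein A on a CM5 chip. Runs at 25 °C, 20 μL/min, 1 min injection and 1 min dissociation. Equilibrium KD from mirrored sensorgrams.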
# [11] = biological target: T1, Myelin-associated glycoprotein; test: Binding affinity to mouse MAGd1-3Fc expressed in CHO-Lec 3.2.8.1 cells under HBS-EP condition by CM5 chip SPR analysis; outline: as §1
# [12] = biological target: T1, Myelin-associated glycoprotein; test: Binding affinity to mouse MAGd1-3Fc expressed in CHO-Lec 3.2.8.1 cells by biocore; format: cell-based; outline: as §1
Compound,pKd [1],Ratio [2],logD [3],also measured
O=C(NC[C@@H](O)[C@H](O)[C@@H]1O[C@@](OCc2cccc(F)c2F)(C(=O)O)C[C@H](O)[C@H]1NS(=O)(=O)c1ccccc1[N+](=O)[O-])c1ccc(Cl)cc1,5.85,0.05,0.87,
CC(=O)N[C@H]1[C@H]([C@@H](O)[C@H](O)CNC(=O)c2ccc(Cl)cc2)O[C@@](OCc2ccc(Cl)cc2)(C(=O)O)C[C@@H]1O,4.82,1.3,0.36,
O=C(NC[C@@H](O)[C@H](O)[C@@H]1O[C@@](OCc2cccc(F)c2F)(C(=O)O)C[C@H](O)[C@H]1NC(=O)C1CC1)c1ccc(Cl)cc1,5.39,0.1,0.31,
CC(=O)N[C@H]1[C@H]([C@@H](O)[C@H](O)CNC(=O)c2ccc(Cl)cc2)O[C@@](OCc2cccc(Cl)c2Cl)(C(=O)O)C[C@@H]1O,5.37,0.5,0.53,
CS(=O)(=O)N[C@H]1[C@H]([C@@H](O)[C@H](O)CNC(=O)c2ccc(Cl)cc2)O[C@@](OCc2cccc(F)c2F)(C(=O)O)C[C@@H]1O,4.77,0.6,-0.17,
CC(=O)N[C@H]1[C@H]([C@@H](O)[C@H](O)CNC(=O)c2ccccc2)O[C@@](OCc2c[nH]nn2)(C(=O)O)C[C@@H]1O,4.93,0.74,,
CC(=O)N[C@H]1[C@H]([C@@H](O)[C@H](O)CNC(=O)c2ccc(Cl)cc2)O[C@@](OCc2cccc(F)c2F)(C(=O)O)C[C@@H]1O,5.62,0.3,-0.27,Ratio [4]: 34.4; remaining at 19 h [5]: 95%; remaining [6]: 95%
CC(=O)N[C@H]1[C@H]([C@@H](O)[C@H](O)CNC(=O)c2ccc(Cl)cc2)O[C@@](OCc2ccccc2)(C(=O)O)C[C@@H]1O,4.77,1,,
CC(=O)N[C@H]1[C@H]([C@@H](O)[C@H](O)CNC(=O)c2ccc(Cl)cc2)O[C@@](OCc2ccc(F)cc2)(C(=O)O)C[C@@H]1O,4.89,1.2,-0.11,
O=C(NC[C@@H](O)[C@H](O)[C@@H]1O[C@@](OCc2cccc(F)c2F)(C(=O)O)C[C@H](O)[C@H]1NC(=O)C1CCC1)c1ccc(Cl)cc1,5.24,0.14,0.75,
CC(=O)N[C@H]1[C@H]([C@@H](O)[C@H](O)CNC(=O)c2ccc(Cl)cc2)O[C@@](OCc2c(F)c(F)c(F)c(F)c2F)(C(=O)O)C[C@@H]1O,5.21,0.26,-0.11,
CC(=O)N[C@H]1[C@H]([C@@H](O)[C@H](O)CNC(=O)c2ccc(Cl)c(Cl)c2)O[C@@](OCc2ccccc2)(C(=O)O)C[C@@H]1O,4.72,1.61,,
O=C(CF)N[C@H]1[C@H]([C@@H](O)[C@H](O)CNC(=O)c2ccc(Cl)cc2)O[C@@](OCc2cccc(F)c2F)(C(=O)O)C[C@@H]1O,6.30,0.02,-0.26,remaining at 19 h [5]: 95%; remaining [6]: 95%
CC(=O)N[C@H]1[C@H]([C@@H](O)[C@H](O)CNC(=O)c2ccccc2)O[C@@](OCc2ccccc2)(C(=O)O)C[C@@H]1O,4.59,1.5,,pKd [7]: 4.83; pKd [8]: 4.70; pKd [9]: 4.75; pKd [10]: 4.75; pKd [11]: 4.66
O=C(O)N[C@H]1[C@H]([C@H](O)[C@H](O)CNC(=O)c2ccc(Cl)cc2)O[C@@](O[C@H]2[C@@H](O)[C@@H](CO)O[C@@H](O[C@@H]3CCO[C@H](COCc4ccc(-c5ccccc5)cc4)[C@@H]3O)[C@@H]2O)(C(=O)O)C[C@@H]1O,5.55,0.52,,
CC(=O)N[C@H]1[C@H]([C@@H](O)[C@H](O)CNC(=O)c2cccc(Cl)c2)O[C@@](OCc2ccccc2)(C(=O)O)C[C@@H]1O,4.47,2.65,,
O=C(CCl)N[C@H]1[C@H]([C@@H](O)[C@H](O)CNC(=O)c2ccc(Cl)cc2)O[C@@](OCc2cccc(F)c2F)(C(=O)O)C[C@@H]1O,5.68,0.07,0.35,
COCC(=O)N[C@H]1[C@H]([C@@H](O)[C@H](O)CNC(=O)c2ccc(Cl)cc2)O[C@@](OCc2cccc(F)c2F)(C(=O)O)C[C@@H]1O,5.64,0.14,0.06,
CC(=O)N[C@H]1[C@H]([C@@H](O)[C@H](O)CNC(=O)c2ccc(Cl)cc2)O[C@@](OCc2ccc3ccccc3c2)(C(=O)O)C[C@@H]1O,4.94,0.74,0.58,
CO[C@]1(C(=O)O)C[C@H](O)[C@@H](NC(C)=O)[C@H]([C@@H](O)[C@H](O)CNC(=O)c2ccccc2)O1,3.86,18,,pKd [12]: 3.86
